Measurements from different studies.
Medium: Caco-2

C[C@@H]1O[C@@H](O[C@H]2[C@H](Oc3cc(O)c4c(c3)O[C@H](c3ccc(O)cc3)CC4=O)O[C@H](CO)[C@@H](O)[C@@H]2O)[C@H](O)[C@H](O)[C@H]1O — Papp A→B (100 µg/mL; 2 h): 21 ×10⁻⁶ cm/s
COCC(=O)OCc1cc2[nH]c(=S)n(Cc3cccnc3)c(=O)c2cc1Cl — Papp A→B (10 µM; 90 min; pH 7.4): 0.2 ×10⁻⁶ cm/s
CCONC(=O)N1CCC[C@H](C(=O)NCc2nc(-c3ccc(C#N)cc3)cs2)C1 — Papp A→B (pH 7.4): 6.5 ×10⁻⁶ cm/s
N#Cc1ccc(C[C@H](NC(=O)Nc2ccc(F)cc2)C(=O)N2CCc3ccccc32)cc1 — Papp A→B (100 µM; 2 h): 49.3 ×10⁻⁶ cm/s
Oc1cc(O)c2c(c1)O[C@H](c1ccc(O)c(O)c1)[C@@H](O)C2 — Papp A→B (100 µg/mL; 2 h): 11.7 ×10⁻⁶ cm/s
CCOCC(=O)N1CCC[C@H](C(=O)NCc2nc(-c3ccc(C)nc3)cs2)C1 — Papp A→B (pH 7.4): 15 ×10⁻⁶ cm/s
O=c1cc(-c2ccc(O)cc2)oc2c([C@@H]3O[C@H](CO)[C@@H](O)[C@H](O)[C@H]3O)c(O)cc(O)c12 — Papp A→B (200 µg/mL): 0.322 ×10⁻⁶ cm/s
O=c1c2cc(Cl)ccc2[nH]c(=S)n1Cc1cccnc1 — Papp A→B (10 µM; 90 min; pH 7.4): 17.7 ×10⁻⁶ cm/s
CC(C)(N)COCC(=O)N1CCC[C@H](C(=O)NCc2nc(-c3ccc(C(F)(F)F)cc3)cs2)C1 — Papp A→B (pH 7.4): 0.18 ×10⁻⁶ cm/s
C=CC(=O)NC1CCN(c2ncc3ncnc(Nc4ccc(Oc5ccc6c(c5)ncn6C)c(C)c4)c3n2)CC1 — Papp A→B: ~6.8 ×10⁻⁶ cm/s
COc1ccc(-c2coc3cc(O)cc(O)c3c2=O)cc1 — Papp A→B (100 µg/mL; 2 h): 20.4 ×10⁻⁶ cm/s
COC(=O)[C@H]1[C@H]2C[C@@H]3c4[nH]c5cc(OC)ccc5c4CCN3C[C@H]2C[C@@H](OC(=O)c2cc(OC)c(OC)c(OC)c2)[C@@H]1OC — Papp A→B (5 µM; 2 h): 0.97 ×10⁻⁶ cm/s
N#Cc1ccc(C[C@H](NC(=O)c2cc3cc(F)ccc3[nH]2)C(=O)N2CCc3ccccc32)cc1 — Papp A→B (100 µM; 2 h): 1.2 ×10⁻⁶ cm/s
COc1cc(C2Oc3cc([C@H]4Oc5cc(O)cc(O)c5C(=O)[C@@H]4O)ccc3OC2CO)ccc1O (stereo partly shown) — Papp A→B (100 µg/mL; 2 h): 19 ×10⁻⁶ cm/s
CC(=O)OCc1cc2[nH]c(=S)n(Cc3cccnc3)c(=O)c2cc1Cl — Papp A→B (10 µM; 90 min; pH 7.4): 0.6 ×10⁻⁶ cm/s
CC(C)NCC(O)COc1cccc2ccccc12 (stereo not shown) — Papp A→B (5 µM; 2 h): 12.6 ×10⁻⁶ cm/s
CCCCCOC(=O)Nc1nc(=O)n([C@@H]2O[C@H](C)[C@@H](O)[C@H]2O)cc1F — Papp A→B (4 h): 3.24 ×10⁻⁶ cm/s
CN(C)CCc1c[nH]c2ccc(C[C@H]3COC(=O)N3)cc12 — Papp A→B (5 µM; 2 h): 0.56 ×10⁻⁶ cm/s
C[C@@H]1O[C@@H](OC[C@H]2O[C@@H](Oc3c(-c4ccc(O)c(O)c4)oc4cc(O)cc(O)c4c3=O)[C@H](O)[C@@H](O)[C@@H]2O)[C@H](O)[C@H](O)[C@H]1O — Papp A→B (100 µg/mL): 0.304 ×10⁻⁶ cm/s
